According to ChEMBL document CHEMBL1123272, “Comparison of (-)-eseroline with (+)-eseroline and dihydroseco analogues in antinociceptive assays: confirmation of rubreserine structure by X-ray analysis” (1986):
The source made the active and inactive calls. The calls are words filed in the database; no cut-off is given here.

Tests used:
Mus musculus [1] = assay: Compound was tested in vivo for narcotic agonist activity (dose in sc, mg/kg) in mice using tail flick assay.; format: functional
Mus musculus [2] = assay: Compound was tested in vivo for narcotic agonist activity (dose in sc, mg/kg) in mice using phenylquinone assay.; format: functional
Mus musculus [3] = assay: Compound was tested in vivo for narcotic agonist activity (dose in sc, mg/kg) in mice using hot plate assay; format: functional
How it was run: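 Mouse hot-plate test for narcotic agonist activity with subcutaneous dosing. Values are in mg/kg with 95% confidence limits.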

Mus musculus [4] = assay: Compound was tested in vivo for narcotic antagonist activity (dose in sc, mg/kg) in mice using tail flick antagonism assay; I = Inactive at 1,10, 30 mg/kg; format: functional, organism-based; design: dose 30 mg/kg
How it was run: (§1)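 Mouse tail-flick antagonism assay against morphine, with the test compound given subcutaneously and doses in mg/kg. It was run by an outside laboratory (Medical College of Virginia).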

Mus musculus [5] = assay: Compound was tested in vivo for narcotic antagonist activity (dose in sc, mg/kg) in mice using tail flick antagonism assay; I =inactive at 1, 10, 30 mg/kg; format: functional, organism-based; design: dose 30 mg/kg; how it was run: as §1
Mus musculus [6] = assay: Compound was tested in vivo for narcotic agonist activity (dose in sc, mg/kg) in mice using phenylquinone assay; format: functional
Mus musculus [7] = assay: Compound was tested in vivo for narcotic agonist activity (dose in sc, mg/kg) in mice using tail flick assay; format: functional
Mus musculus [8] = assay: Compound was tested in vivo for narcotic agonist activity (dose in sc, mg/kg) in mice using tail flick assay; I = Inactive at 1,10, 30 mg/kg; format: functional, organism-based; design: dose 30 mg/kg
Mus musculus [9] = assay: Compound was tested in vivo for narcotic antagonist activity (dose in sc, mg/kg) in mice using tail flick antagonism assay; format: functional; how it was run: as §1
Mus musculus [10] = assay: Compound was tested in vivo for narcotic agonist activity (dose in sc, mg/kg) in mice using hot plate assay; I = Inactive at 1,10, 30 mg/kg; format: functional, organism-based; design: dose 30 mg/kg
Mus musculus [11] = assay: Compound was tested in vivo for narcotic agonist activity (dose in sc, mg/kg) in mice using phenylquinone assay; I = Inactive at 1,10, 30 mg/kg; format: functional, organism-based; design: dose 30 mg/kg

SMILES	Activity (Mus musculus [2])	Activity (Mus musculus [3])	Activity (Mus musculus [4])	Activity (Mus musculus [8])	Activity (Mus musculus [10])	further results
CN1CC[C@@]2(C)c3cc(O)ccc3N(C)[C@@H]12	0.7	1.6	inactive	–	–	Activity (Mus musculus [1]): 2.3
CN1CC[C@]23c4c5ccc(O)c4O[C@H]2[C@@H](O)C=C[C@H]3[C@H]1C5 [MORPHINE]	–	1.3	–	–	–	Activity (Mus musculus [5]): inactive; Activity (Mus musculus [6]): 0.23; Activity (Mus musculus [7]): 5.8
C=CCN1CC[C@]23c4c5ccc(O)c4O[C@H]2C(=O)CC[C@@]3(O)[C@H]1C5 [NALOXONE]	–	–	–	inactive	inactive	Activity (Mus musculus [9]): 0.03; Activity (Mus musculus [11]): inactive
CN1CC[C@]2(C)c3cc(O)ccc3N(C)[C@H]12	2.3	–	inactive	inactive	inactive	–
CN1c2ccc(O)cc2[C@]2(C)CCN[C@H]12	–	–	–	–	inactive	–
